Assay results published in the EternaBench riboswitch data.

System: MS2 coat protein
Test: apparent Kd, MS2 coat protein; higher = weaker binding; RNA-MaP array; FMN 200 µM where present
Summary of the method: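 Designs were transcribed by stalled E. coli RNA polymerase on Illumina sequencing-chip clusters. They were titrated with SNAP-549-labelled MS2 coat protein from 0.7 or 1.5 nM, doubling to 3 µM, in 100 mM Tris-HCl pH 7.5, 80 mM KCl, 4 mM MgCl2, BSA, DTT, yeast tRNA and Tween-20, without and then with constant ligand. The apparent Kd is the median of filtered per-cluster fits after normalisation of green signal to red-channel RNA signal and control-cluster median Fmax.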

[1] = designed as: OFF switch for flavin mononucleotide, no ligand
[2] = ligand present: flavin mononucleotide, designed as: OFF switch for flavin mononucleotide
[3] = designed as: ON switch for flavin mononucleotide, no ligand
[4] = ligand present: flavin mononucleotide, designed as: ON switch for flavin mononucleotide

Sequence	apparent Kd [1] [nM]	apparent Kd [2] [nM]	apparent Kd [3] [nM]	apparent Kd [4] [nM]
GCGCUGCGUCAGAAGGGCCGAAAAGAGAAGAUGGCAGGAUAUGACAUGAGGAUCACCCAUGUACACGUCGCCAUGGGUGUUGGU	184	36.4	–	–
CAUUAAUUGAUUAUUGUAUUUAUACAGGAUAUGUAACAUGAGGAUCACCCAUGUAUACAUGGGAAACAGAAGGGUAUAUAAAGA	33.7	29.9	–	–
AUGCUAGUGUGAGGAUAUCAACAUGAGGAUCACCCAUGUUGGAAGUACACGACAUGCGGUACAUCUGAGAAGGUACAUUAGCAU	29.1	52	–	–
UGUCGGAGCAGAGGAUAUUACAUGAGGAUCACCCAUGUAUGAACCAAUAGGUGGAAACAGCAAUGUAAGAAGGCUGCUCCGACA	178	481	–	–
CUUUUGUGAGGAUAUCAGUAGUAAAAAAAUAAAAUUACUACUGAGAAGGCACAUGAGGAUCACCCAUGUUCCUU	26.8	31.6	–	–
AUAUGACAUGAGGAUCACCCAUGUAUUCGAGCAUGAGGAUAUAUGACUCGUCAUCGGCGGAUAGAAGGCAUGGUUG	–	–	88.5	143
GGCUGACAUGUAGGAUAUCUGCACGUGUAGUGCAGAGAAGGACAUGAGGAUCACCCAUGUAUAGCGACUUCGGUCGCAACAGCC	49.2	159	–	–
CGUGCAUAUGUAGGAUAUGGUUAUCUAUGUCUAGUUACUAGACAUAGAUAACCAGAAGGACAUGAGGAUCACCCAUGUUGCACG	12.8	24.2	–	–
UUAUGAGCGAUAGGAUAUACUGAGAUUGAAUGGGUAGAAGGAUCGAUCGUGUAGAAGACAUGAGGAUCACCCAUGUUACGGGCC	–	–	97	218
GCCUCAUAGUAGAAGGGACUUAUACAGUAAUGUUUUUAGUGUAAAUAACAUGAGGAUCACCCAUGUCAGGAUAUACUAAGAGGC	9.24	12.1	–	–
CGUGGACAUGAGGAUCACCCAUGUGAGGAUAUCGGCUGGUACGUGUUGGCUGGCAUCUCGAGAAGGCACAUAGU	43.8	80.4	–	–
UGGUACUAGGGAGGAUAUGGGACGAUACAUGAGGAUCACCCAUGUUUAAGAAUGCCGAGAGGCAACUAGAAGGCCCUAGUACCU	–	–	494	21.7
GUAGCAUUCCGAGGAUAUUCAGGGCGUGGAUAUACAUGAGGAUCACCCAUGUGGCGGAAGCCUAGGGAGAAGGCGGGCUGCUUC	–	–	27.8	18.6
GGCCGGAAUGUAGGAUAUGGAUAUUUAAAUAUACCAGAAGGACAUGAGGAUCACCCAUGUAUAAUAAUUAACAAACUUAGAUCC	32.7	121	–	–
AGCUAGGCAGGAUAUACGUAAAUGUCGAAAGACGUAUUGGGACAUGAGGAUCACCCAUGUAGAAGGGUCUAGCA	37.6	123	–	–
GGUAAGAUGCAGAAGGUGUUAGCUAGAGCUACGACAUGAGGAUCACCCAUGUACUAGAAACAGUACAAGGAUAUGCAUCUUACA	–	–	17.1	6.12
UAUAUAUAGUAAGGAUAUGUAAUUCUUUUAUAAACAGAAGGUACUGACAUGAGGAUCACCCAUGUUUUAGUGUGGGCAUGUAGA	66.3	81.9	–	–
CUGGUGUGAGGAUAUCAGGGCACGCCCAAGGGCGUACCAAAUGAGAAGGCACAUGAGGAUCACCCAUGUGGGAC	36.5	160	–	–
AAGCCCUGAGGAUAUCCCAACUCGCACAUGAGGAUCACCCAUGUUCUUCUCUGGGUUUCGGGAGAAGGCAGGCCUC	96.5	43.8	–	–
AUGAGCCGAGGAGGAUAUGACGGGUGCUAAAUCACAUGAGGAUCACCCAUGUCAGAAGGCCUCGCCAUAUUUGAUGCUUUAGAG	201	9.55	–	–
AUAUUAAUAUAGGAUAUCGAAUUUAUUAAUUAUCGAGAAGGAUAAACAUGAGGAUCACCCAUGUGGUAUCAUGG	181	225	–	–
UACAAUCUAUCUGAGGAUAUCAUGAAAAAAACAUGAGGAUCACCCAUGUGCAGGAAAACUGCAUAUGAGAAGGCAGAUAGAUUGA	–	–	873	26.9
GGAUGAUUAACAGGAUAUCAUUUGUAAAUUGGUUGAGAAGGGUUAAUGAUUUAAACGACCUGUUACAUGAGGAUCACCCAUGUU	–	–	64.3	38.2
GCGCUUAAACAGAAGGCCAAAUACAUGAGGAUCACCCAUGUCGAAUCAUGGAGGAUAUGUUAUUAAUUACACGCAGAUGAGCGC	–	–	124	10.7
AGUUUUGUACAUGAGGAUCACCCAUGUUAAUAUGUGGUAGUCAGAAGGCAUUGUUAGAGUUUUAAUGAGGAUAUGAAUAUUCUG	–	–	38.3	25
GGUGCGUAUGUGAGGAUAUGCUGGUCCUUGGAUCCGCAGAAGGCACAUGAGGAUCACCCAUGUGGUGUCGUACC	299	27.6	–	–
GGGUACAUCGGAGGAUAUCAUGUAAAUACAUGAGGAUCACCCAUGUCGAUGGAGACAUCGGCGAUUGAGAAGGCCGAUGUACCG	–	–	752	17.6
GGUGGACAUGAGGAUCACCCAUGUGAGGAUAUCGGCUGGCUAGCGGCGGAUGGCUUCUCGAGAAGGCGCAUAGU	80.2	67.5	–	–

Sequence	apparent Kd [1] [nM]	apparent Kd [2] [nM]	apparent Kd [3] [nM]	apparent Kd [4] [nM]
GGUCUGAUAUGAGGAUAUGCUCAGGAAUACUGAGCAGAAGGCAUGUGAAAACAUGAGGAUCACCCAUGUGAUCAAUACAGACCA	–	–	147	23.7
GGCGGGCGAAACAUGAGGAUCACCCAUGUGUUAUACUUAAUAUAGGAUAUGUUUAUACUUUUUGGGCAGAAGGAUGCGCCUGCC	–	–	37.9	33.4
AAUAACAGAGGAUAUACUGUUUUAUGUAUUUAUUAUUUUGAACAUGAGGAUCACCCAUGUAGAAGGCUGAUUAA	33.3	28.4	–	–
UGUGUUAUAGGAUAUACGGGUAUGUGAAUCUCUCCAUCGGUACAUGAGGAUCACCCAUGUAGAAGGAUAAGGUA	35.7	80.8	–	–
GUCCUCUUGACAUGAGGAUCACCCAUGUAUUAUUUGUUAACUGAGGAUAUACUCUUAUUUUUUAUGUAGAAGGCAGAUUUGUUC	40.9	52.5	–	–
GGAGAUACAUGAGGAUCACCCAUGUAGGAUAUCGGGCCUAUAUAUGGCGAAAGCCAUAUAUAGGCCGAGAAGGGCGUACACACC	8.07	7.52	–	–
CAGAUCGGCGCAGGAUAUGUCGACAUGAGGAUCACCCAUGUAAACCUUGUCUGGUCCGGUGUGUGACAGAAGGGUGUCGGCCAU	31.5	30.9	–	–
CUUAUGUGAGGAUAUCAGUAGUGAUACGAUAGUAUUACUGCUGAGAAGGUACAUGAGGAUCACCCAUGUUCCUC	17.1	20.4	–	–
GAUCUGUCGGUUGACCCAACAUGAGGAUCACCCAUGUAUGUGGAGGAUAUCUAGAUCUGCGGACGAGAGAAGGCCGCAUACGUU	69	421	–	–
GUGCAUACGUGAGGAUAUGUAUUAGAUAGUGGUACAGAAGGCAUGUCUGAUGACAUGAGGAUCACCCAUGUUGGCACAGUGCGC	–	–	59.7	29.6
GGAAGCUCAACGGAGCUAAGGUAGAAGGAUAUCCACGGCUAUAUCCACAUGAGGAUCACCCAUGUGGAGAAGGUCUAUCUUAAG	5.83	10.4	–	–
AACAUGUGAGGAUAUUUAAGAAAAGAAAAGAAAGAAAAGAAAAAGAAGGCACAUGAGGAUCACCCAUGUAAGAA	24.8	35.9	–	–
GUAGCAUACCGAGGAUAUUCAUACCGGAAACGGACAUGAGGAUCACCCAUGUGGCUAAUGCCUUGGGAGAAGGCGGAAUGCUAC	–	–	568	21.7
UCGGCGCGAGGAUAUACGUUUGCUCUUUUUCGUUUUUGUGUACAUGAGGAUCACCCAUGUAGAAGGCGCGCCGC	17.9	63.7	–	–
CCUUGACAUGAGGAUCACCCAUGUGAGGAUAUGAUGCGAUCGUCGAAAGACGAUAGCAUCAGAAGGCACAUAUG	23.4	95.7	–	–
UGGUACUAGGGAGGAUAUGGGAAAAUACAUGAGGAUCACCCAUGUUUAAGAAUGCCGAGAGGCAACUAGAAGGCCCUAGUACCU	–	–	16.2	5.26
AUUGGUGAGUAGAAGGUACGAUAUUAGUUAUAGUAAGGAUAUACUAACAUGAGGAUCACCCAUGUAUAAAUGGAUAAAUUAUCU	–	–	11.7	8.98
AAAAUUGGCAGAUAAAAGGUCACACAGGAUAUACUCCCAACAUGAGGAUCACCCAUGUACUGGCGGUAGAAGGGUGGGAUCCUC	–	–	50.7	13.5
UCGCUGCGAGGAUAUACGUUUGCGCGCUUUCGUUUGCGCGUACAUGAGGAUCACCCAUGUAGAAGGCGCGCCGC	15.9	15.9	–	–
GGAUGUCAAAGACAUCCAAUUCGAACAUGAGGAUCACCCAUGUAGGAUAUGCUACUCAAAGAGUAGCAGAAGGACAUGUGCCUU	30.6	213	–	–
UGGCUACAUGAGGAUCACCCAUGUCAGGAUAUGCCGUCGGCUUGCGUUCGUCGUUCGGGUAGAAGGGACUGCGG	85.3	106	–	–
CCGAUAAUGUAGGAUAUCGUAUCGGAAACGAUACGAGAAGGACAAACAUGAGGAUCACCCAUGUUCCUUAACGG	15.5	16.5	–	–
AUACCACGAGGAUAUCGACUAUACCACAUGAGGAUCACCCAUGUUAUCCAUGUUUCGUUUCGAGAAGGCGUGGGUU	39.1	33.9	–	–
AUCGUGCAGCUUUGCUGUACGCGUACAUGAGGAUCACCCAUGUAGGAUAUGGUACGCUUUGCGUGCUAGAAGGAUAUGGAGAGG	16.9	21.1	–	–
UGUCGGAGCAGAGGAUAUUACAUGAGGAUCACCCAUGUAUGAACCAAUAGCUGGAAACAGCAAUGUAAGAAGGCUGCUCCAACA	12.3	149	–	–
AUCAGCUCGUCAGGAUAUACGUCACCGCGUCAGCAGUGUGGUAAGAUCACAUGAGGAUCACCCAUGUAGAAGGGACGAGCUGAU	13.6	237	–	–
AUUAAACAUGAGGAUCACCCAUGUCAACAAAGUCGAGGAUAUGGGCAAAUAAAAUAAGUACCAGAAGGCGAAUAAU	–	–	113	24.2
